Screens from PubChem.
T cruzi inh: inhibitors of intracellular T. cruzi growth, primary screen, luminescence, NIH3T3 host cells. T. cruzi beta-gal in NIH3T3, 90 h. inhibition, % (test concentration not listed). 1.4% of 300,000 active;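 active = mean inhibition across valid replicates above about 55%, limit read from the data; inconclusive = mean below that limit but half or more replicates reach it; inactive = mean below it, under half of replicates reach it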;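 note: signal also drops with host cell toxicity which is not excluded here; 0% = plate median of DMSO wells and 100% = zero luminescence signal; higher percent means less beta-gal luminescence so fewer parasites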
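System: Mouse NIH/3T3 fibroblasts infected with β-gal-expressing T. cruzi Tulahuen C4 | Quantity: NIH/3T3 cells, 5,000 per well | Reagent: 5000 reporter trypomastigotes per well | Dosing: Compound pinned at 50 nL/well, DMSO | Schedule: 3 h host attachment, then at least 90 h co-culture | Detection: GalScreen luminescence, 60 min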
L major viab: Leishmania major promastigote growth inhibition, primary screen | Leishmania major promastigotes, resazurin fluorescence viability | inhibition, % at 10 µM | 9% of 200,000 active | AID 1063, 2008; in the data active = inhibition above about 50%;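 note: promastigotes grown with compound for 44 hours at 28 °C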
HSF1 activator: HSF-1 activators, primary screen, NIH3T3-HGL cells, MG132 stress, luminescence, single point. 1.7% of 300,000 active. NIH3T3-HGL HSF-1 luciferase reporter, 8 h; 100% = twice DMSO control signal. activation, % at 9 µM;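 active = mean replicate activation of at least 50% with a set share of replicates each reaching 50%; inconclusive = only one of those two conditions met; inactive = mean below 50% and too few replicates reaching it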;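 note: 0% = median of the neutral control wells and 100% = twice that signal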
HSF1 inhib: HSF1 inhibitors in luciferase reporter cells, primary screen, cell-based, NIH3T3, luminescence | NIH3T3-HGL HSE-luciferase, MG132-induced, luminescence 8 h; stronger effect = lower value | activity change, negative = inhibition, % at 7.5 µM (by protocol) | 0.77% of 300,000 active | AID 2098, 2009;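 active = more than half of replicate wells show activity change below -50%, luminescence cut by over half; inconclusive = some wells, but at most half, below -50%; inactive = no replicate well below -50%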;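 note: luciferase reports HSF-1 transcriptional activity via heat shock element; 0% = median of DMSO wells and -100% = zero luminescence signal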
Hsp70 act: Hsp70 transcriptional activators, primary screen, cell-based, HeLa, Hsp70 promoter luciferase, luminescence, 10 µM; HeLa Hsp70 promoter luciferase reporter; scaled: vehicle 0, proteasome-inhibitor control 100%; activation, % at 10 µM; 0.04% of 200,000 active; AID 1203, 2008;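 active = activation above the mean across all tested compounds plus 3 SD, cutoff set per campaign, cut at about 5.5% in these data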;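 note: 100% = MG132 at 30 µM as the positive control and 0% = DMSO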
L major 1uM: Leishmania major promastigote growth inhibition, confirmation, 1 µM repeat of primary hits; L. major promastigote growth, resazurin fluorescence, 48 h; inhibition, % at 1 µM; AID 1258, 2008; shares compounds with L major viab; 13% of 1,100 active;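 active = inhibition above about 50% in both repeat tests, limit read from the data; inconclusive = one repeat under the set limit, the other over it; inactive = both repeats under the set limit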
Starred values were filed as active, the others as inactive; ? = inconclusive; . = no result given. The full list was thinned out, with hits kept by preference.

SMILES	T cruzi inh	L major viab	HSF1 activator	HSF1 inhib	Hsp70 act	L major 1uM
CC(=O)Nc1ccc(NC2=Nc3ccccc3N3C2=Nc2c(c(C)nn2-c2ccccc2)C3c2ccccc2)cc1 (stereo not given)	10	56*	2	-7	0	5
Cc1ccc2c(c1)[C@@H]1CN(C)CC[C@@H]1N2S(=O)(=O)c1ccc([N+](=O)[O-])cc1	44	32	5	3	0	.
O=C(COC(=O)[C@H](Cc1ccccc1)N1C(=O)c2ccccc2C1=O)Nc1ccc2c(c1)OCO2	5	99*	-54	-45	0	-11
Cc1ccc(CNC(=O)c2cn(C3CCCCC3)c(=O)c3c2c2ccccc2n3C)o1	16	53*	79*	55	0	-20
O=C1CCSc2c1ccc1ccccc21	.	.	-10	-10	.	.
CCc1ccc(NC(=S)N2CCN(C)CC2)cc1	0	.	-22	2	.	.
Cc1cc(C)c2c(c1)-c1cc(C)nn1C(c1ccc3c(c1)OCO3)N2 (stereo not given)	28	99*	-13	-4	0	76*
Cc1cc(C)c2ccc3c(C)c(C)nc3c2[nH]1	.	56*	.	.	0	40
O=C1NC2(CCCCC2)C(=O)N1CC(=O)N(Cc1ccccc1)c1ccccc1	-4	.	12	-2	.	.
CCOC(=O)c1oc2cccc(OCC(O)CNC(C)C)c2c1C (stereo not given)	23	101*	-2	6	0	-11
Clc1ccc2[nH]c3c(c2c1)CCc1cn[nH]c1-3	6	54*	46	33	0	-9
Cc1ccc(NC(=S)NCCN(C2CCCCC2)C2CCCC2)cc1	27	34	2	2	0	.
CCC(=O)Nc1nc(C)c(-c2csc(Nc3ccccn3)n2)s1	12	62*	14	-11	0	6
CCOC(=O)C(=Cc1cc(=O)c(OC)co1)C(=O)OCC	11	100*	94*	80	0	101*
Cc1ccc(S(=O)(=O)NCCC(=O)N2CCCCCCC2)cc1C	-3	.	-8	0	.	.
COC(=O)c1cc(C(=O)c2c(C)cc3ccccn23)cc([N+](=O)[O-])c1	18	.	17	11	.	.
Cc1ccc(N(C(=O)C2CCCC2)C2C=CS(=O)(=O)C2)cc1C (stereo not given)	-11	56*	-3	3	0	-9
Cc1cc(C)c2c(CC(=O)N(CCC#N)Cc3cccnc3)coc2c1	34	81*	10	1	0	9
O=[N+]([O-])c1ccc(-c2cnc[nH]2)cc1	17	.	21	-1	.	.
N#CCCN1C(=O)C2(OCCO2)c2ccccc21	-9	.	-3	-3	.	.
COC(=O)CCC(=O)N(C)CC1CCCN(CCc2cccc(C(F)(F)F)c2)C1 (stereo not given)	43	.	-4	4	.	.
O=C(N[C@@H](Cc1ccccc1)C(=O)O)c1ccncc1	-33	3	7	2	0	.
CC(C)NC(=O)c1ccc(CN2CCC(Cc3ccccc3)CC2)cc1	7	.	-1	-8	.	.
COc1cc(NC(=O)c2ccc3snnc3c2)cc(OC)c1	2	.	25	12	.	.
CC1=C(OC(=O)C(C)(C)C)C(C)(C)C(c2ccccc2)OC1=O (stereo not given)	0	55*	10	-4	0	0
SMILES	T cruzi inh	L major viab	HSF1 activator	HSF1 inhib	Hsp70 act	L major 1uM
CC(C)(C)c1cc(CSC(=S)NC2CCS(=O)(=O)C2)c(Br)c(C(C)(C)C)c1 (stereo not given)	1	95*	-12	-3	0	8
CN(C)S(=O)(=O)c1cccc(-n2sc3ccccc3c2=O)c1	.	55*	.	.	0	-4
Cc1ccc(C)c(-n2cc(CN3CCCN(C=O)CC3)c(-c3ccccc3)n2)c1	-14	5	-19	-5	0	.
CCOC(=O)c1cc2oc(C(c3nnnn3C3CCCCC3)N3CCOCC3)cc2[nH]1 (stereo not given)	.	82*	.	.	0	3
CC(=O)Nc1ccc(S(=O)(=O)NCC2CCC(C(=O)N3CCCCC3)CC2)cc1 (stereo not given)	-5	.	-8	-4	.	.
O=C(/C=C/c1ccccc1)CC(O)(c1ccccc1)C(F)(F)F (stereo not given)	5	100*	23	8	0	76*
Fc1ccc(Sc2ccccc2CNC2=NCCN2)cc1	63*	100*	55*	9	-1	-9
COc1ccc(CN(C(=O)c2ccccc2Br)C2CCS(=O)(=O)C2)cc1 (stereo not given)	0	.	9	-7	.	.
CCOC(=O)c1ccccc1NC(=O)Cc1sc(-c2cccnc2)nc1-c1ccc(C)cc1	27	97*	0	3	0	-4
CCn1c2ccccc2c2cc(/C(C)=N/O)ccc21	-3	69*	8	-2	0	-15
COc1ccc(NC(=S)NCCCN2CCCC2)cc1Cl	-11	22	4	-3	0	.
CCOC(=O)c1nc2cc3n(c(C)c-2c1C)C(C)C(CC)=C3C (stereo not given)	50	99*	-4	3	0	29
COc1ccc(-n2c(-c3cc(-c4ccccc4)sc3N)n[nH]c2=S)cc1	46	.	15	13	.	.
CCCC(=O)Nc1c2c(nc3ccccc13)N(c1ccccc1)CC2	-10	12	-12	0	0	.
Cc1ccc(N2CC(C(=O)N3CCCCC3)CC2=O)cc1C (stereo not given)	-4	.	-3	1	.	.
CCCNC(=O)c1ccc(CN2CCOCC2)cc1	-11	-6	22	-2	0	.
CCOc1ccc(-n2c(SCC(=O)N3CCC(C(=O)O)CC3)nc3ccccc3c2=O)cc1	3	.	-6	6	.	.
Oc1c(C=NCc2ccccc2)sc2ccccc12	0	56*	36	21	0	-9
Cc1cccc2sc(NC(=O)c3cccc(S(=O)(=O)N4CCc5ccccc54)c3)nc12	34	96*	18	-5	0	-3
CCOc1ccc(NC(=O)CC(NCc2ccccn2)C(=O)O)cc1 (stereo not given)	-2	-2	-15	-13	0	.
O=c1c(C=NCCN2CCNCC2)c(-c2ccccc2)[nH]n1-c1ccc([N+](=O)[O-])cc1	-9	101*	44	4	0	28
CCCC(=O)Nc1cccc(C(=O)Nc2ccccc2OCC)c1	-3	13	-3	5	0	.
c1ccc(-n2nnnc2Oc2cccc3cccnc23)cc1	-22	63*	8	-6	0	-12
NS(=O)(=O)c1ccc(CNC(=O)c2scc3c2CCCC3)cc1	-5	10	1	-3	0	.
